From ChEMBL document CHEMBL4814031, “In pursuit of a selective hepatocellular carcinoma therapeutic agent: Novel thalidomide derivatives with antiproliferative, antimigratory and STAT3 inhibitory properties” (Eur J Med Chem, 2021)
The source made the active and inactive calls. No cut-off for these calls is given here.

Experiments:
[1] = Antiproliferative activity against mouse BMOL-NT cells assessed as cell growth inhibition at 10 uM measured every 4 hrs for 3 days by IncuCyte zoom live cell analysis relative to control; assay type: cell-based; settings: time 3 day; for Activity: bmol-nt, 72 h, 10 µM; for inhibition at 72 h, 10 µM: BMOL-NT cells
[2] = Antiproliferative activity against mouse BMOL-NT cells assessed as cell growth by measuring doubling time at 10 uM measured every 4 hrs for 3 days by IncuCyte zoom live cell analysis (reference value: 18 to 19 hrs); assay type: cell-based; settings: 72 h, time 3 day
[3] = Antiproliferative activity against mouse BMOL-T cells assessed as cell growth by measuring doubling time at 10 uM measured every 4 hrs for 3 days by IncuCyte zoom live cell analysis (reference value: 14.3 to 15 hrs); assay type: functional; settings: time 3 day
[4] = Antiproliferative activity against mouse BMOL-T cells assessed as change in doubling time at 10 uM measured every 4 hrs for 3 days by IncuCyte zoom live cell analysis relative to control; assay type: functional; settings: time 3 day
[5] = system: BMOL-T; test: Antiproliferative activity against mouse BMOL-T cells assessed as cell growth inhibition at 10 uM measured every 4 hrs for 3 days by IncuCyte zoom live cell analysis relative to control; assay type: functional; settings: time 3.0 day
[6] = Antiproliferative activity against mouse BMOL-NT cells assessed as change in doubling time at 10 uM measured every 4 hrs for 3 days by IncuCyte zoom live cell analysis relative to control; assay type: cell-based; settings: 72 h, time 3 day
[7] = Selectivity for antiproliferative activity against mouse BMOL-T cells over mouse BMOL-NT cells at 10 uM measured every 4 hrs for 3 days by IncuCyte zoom live cell analysis; settings: time 3 day
[8] = target: T1, Transcription factor p65 (Mus musculus, UniProt Q04207); test: Inhibition of NFkB p65 phosphorylation in mouse BMOL-NT cells assessed as change in phosphorylated p65 level at 10 uM incubated for 6 hrs by immunofluorescent assay relative to control; assay type: cell-based; parameters: scale not given: the % may be the effect or the level left
In short: (§1)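 BMOL cells in supplemented Williams' E medium were treated 6 h with compound or 0.1% DMSO vehicle. Fixed in 4% PFA, permeabilised with 0.1% Triton X-100, blocked, then incubated 18 h with anti-phospho-p65, -Akt or -STAT3, then secondary antibody 1 h and Hoechst. High-content imaging of per-cell intensity and nuclear:whole-cell ratio. Mean of two experiments, SD.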

[9] = Inhibition of Akt phosphorylation in mouse BMOL-NT cells assessed as change in phosphorylated Akt level at 10 uM incubated for 6 hrs by immunofluorescent assay relative to control; assay type: cell-based; parameters: scale not given: the % may be the effect or the level left; in short: as §1
[10] = Antimigratory activity against mouse BMOL-T cells assessed as inhibition of cell migration at 10 uM incubated for 16 hrs by scratch wound healing assay relative to control; assay type: functional
In short: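 Wound healing in BMOL-T cells plated at 20,000/well in supplemented Williams' E medium and grown 24 h. Wounds made with a Woundmaker, then medium replaced with fresh medium holding compound or 0.1% DMSO vehicle. Live-cell imaging every 2 h over 24 h, read as average wound width (µm). n = 3, SEM.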

[11] = target: T2, Signal transducer and activator of transcription 3 (Mus musculus, UniProt P42227); test: Inhibition of STAT3 phosphorylation in mouse BMOL-NT cells assessed as change in nuclear phosphorylated STAT3 level at 10 uM incubated for 6 hrs by immunofluorescence assay relative to control; assay type: subcellular, Nucleus; parameters: scale not given: the % may be the effect or the level left; in short: as §1
[12] = target: Signal transducer and activator of transcription 3 (Mus musculus) (UniProt P42227); test: Inhibition of STAT3 phosphorylation in mouse BMOL-T cells assessed as change in phosphorylated STAT3 level at 10 uM incubated for 6 hrs by immunofluorescence assay relative to control; assay type: cell-based; parameters: scale not given: the % may be the effect or the level left; in short: as §1
[13] = system: BMOL-T; test: Inhibition of Akt phosphorylation in mouse BMOL-T cells assessed as change in nuclear phosphorylated Akt level at 10 uM incubated for 6 hrs by immunofluorescent assay relative to control; assay type: subcellular; parameters: scale not given: the % may be the effect or the level left; settings: Nucleus; in short: as §1
[14] = target: Transcription factor p65 (Mus musculus) (UniProt Q04207); test: Inhibition of NFkB p65 nuclear translocation in mouse BMOL-T cells assessed as change in nuclear p65 level at 10 uM incubated for 6 hrs by immunofluorescent assay relative to control; assay type: subcellular; parameters: scale not given: the % may be the effect or the level left; settings: Nucleus; in short: as §1
[15] = target: Transcription factor p65 (Mus musculus) (UniProt Q04207); test: Inhibition of NFkB p65 phosphorylation in mouse BMOL-T cells assessed as change in phosphorylated p65 level at 10 uM incubated for 6 hrs by immunofluorescent assay relative to control; assay type: cell-based; parameters: scale not given: the % may be the effect or the level left; in short: as §1
[16] = target: T2, Signal transducer and activator of transcription 3; test: Inhibition of STAT3 phosphorylation in mouse BMOL-NT cells assessed as change in phosphorylated STAT3 level at 10 uM incubated for 6 hrs by immunofluorescence assay relative to control; assay type: cell-based; parameters: scale not given: the % may be the effect or the level left; in short: as §1
[17] = target: T1, Transcription factor p65; test: Inhibition of NFkB p65 nuclear translocation in mouse BMOL-NT cells assessed as change in nuclear p65 level at 10 uM incubated for 6 hrs by immunofluorescent assay relative to control; assay type: subcellular, Nucleus; parameters: scale not given: the % may be the effect or the level left; in short: as §1
[18] = target: Signal transducer and activator of transcription 3 (Mus musculus) (UniProt P42227); test: Inhibition of STAT3 phosphorylation in mouse BMOL-T cells assessed as change in nuclear phosphorylated STAT3 level at 10 uM incubated for 6 hrs by immunofluorescence assay relative to control; assay type: subcellular; parameters: scale not given: the % may be the effect or the level left; settings: Nucleus; in short: as §1
[19] = system: BMOL-T; test: Inhibition of Akt phosphorylation in mouse BMOL-T cells assessed as change in phosphorylated Akt level at 10 uM incubated for 6 hrs by immunofluorescent assay relative to control; assay type: cell-based; parameters: scale not given: the % may be the effect or the level left; in short: as §1
[20] = system: BMOL-T; test: Effect on STAT3 expression in mouse BMOL-T cells at 10 uM by AlphaLISA assay; assay type: functional, cell-based
In short: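 AlphaLISA in BMOL-T cells treated at 10 µM with 0.1% DMSO vehicle as control. Read as normalised fluorescence for total STAT3, or as the ratio of total STAT3 to p-STAT3. n ≥ 3, SEM. Significance by ANOVA with Dunnett's test.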

[21] = Inhibition of Akt phosphorylation in mouse BMOL-NT cells assessed as change in nuclear phosphorylated Akt level at 10 uM incubated for 6 hrs by immunofluorescent assay relative to control; assay type: subcellular, Nucleus; parameters: scale not given: the % may be the effect or the level left; in short: as §1

T1 sequence (Q04207 whole entry): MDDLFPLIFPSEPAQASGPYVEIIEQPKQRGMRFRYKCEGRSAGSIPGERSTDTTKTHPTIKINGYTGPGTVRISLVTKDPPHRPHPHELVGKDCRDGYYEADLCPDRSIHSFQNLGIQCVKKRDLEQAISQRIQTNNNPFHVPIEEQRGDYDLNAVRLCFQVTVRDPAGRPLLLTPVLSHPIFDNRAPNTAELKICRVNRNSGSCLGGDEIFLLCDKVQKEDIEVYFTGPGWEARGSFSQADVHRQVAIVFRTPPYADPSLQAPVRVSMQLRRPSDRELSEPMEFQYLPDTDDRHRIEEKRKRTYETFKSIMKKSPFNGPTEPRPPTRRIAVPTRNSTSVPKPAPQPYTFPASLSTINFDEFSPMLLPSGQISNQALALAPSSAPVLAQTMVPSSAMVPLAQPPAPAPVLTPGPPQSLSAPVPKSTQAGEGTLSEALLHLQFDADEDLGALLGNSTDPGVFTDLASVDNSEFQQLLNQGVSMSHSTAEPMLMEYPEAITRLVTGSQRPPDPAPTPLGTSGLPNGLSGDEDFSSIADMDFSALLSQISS
Transcription factor p65 (Mus musculus), sequence (Q04207 whole entry): as above
Signal transducer and activator of transcription 3 (Mus musculus), sequence (P42227 whole entry): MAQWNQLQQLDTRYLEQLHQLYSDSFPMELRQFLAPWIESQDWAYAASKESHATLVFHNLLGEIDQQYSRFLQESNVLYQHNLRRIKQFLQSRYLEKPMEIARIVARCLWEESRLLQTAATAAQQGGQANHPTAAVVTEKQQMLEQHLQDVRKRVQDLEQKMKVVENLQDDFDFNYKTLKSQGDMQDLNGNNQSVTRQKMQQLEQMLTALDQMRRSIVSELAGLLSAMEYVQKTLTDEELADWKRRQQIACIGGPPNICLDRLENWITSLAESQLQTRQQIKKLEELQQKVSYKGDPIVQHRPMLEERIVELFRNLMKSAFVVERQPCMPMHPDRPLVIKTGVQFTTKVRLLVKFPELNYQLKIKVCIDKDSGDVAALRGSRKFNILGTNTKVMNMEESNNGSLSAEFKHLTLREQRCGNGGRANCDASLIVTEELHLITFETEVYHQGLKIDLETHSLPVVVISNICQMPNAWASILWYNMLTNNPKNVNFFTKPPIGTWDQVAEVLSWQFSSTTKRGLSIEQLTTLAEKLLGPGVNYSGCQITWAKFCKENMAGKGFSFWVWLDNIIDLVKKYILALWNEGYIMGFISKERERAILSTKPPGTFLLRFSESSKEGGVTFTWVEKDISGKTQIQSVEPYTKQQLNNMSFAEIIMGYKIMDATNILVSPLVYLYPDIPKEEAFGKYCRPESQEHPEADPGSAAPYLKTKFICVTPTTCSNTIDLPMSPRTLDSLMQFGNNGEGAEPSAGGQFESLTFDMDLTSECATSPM
T2 sequence (P42227 whole entry): as above

## O=C1CCC(N2C(=O)c3cccc(Sc4ccc5ccccc5n4)c3C2=O)C(=O)N1 (stereo unspecified)
[1]
  Activity: Non-Toxic

## Cc1ccc(Sc2cccc3c2C(=O)N(C2CCC(=O)NC2=O)C3=O)cc1 (stereo unspecified)
[2]
  Time: 19.3 h

## O=C1CCC(N2C(=O)c3cccc(Nc4ccccc4)c3C2=O)C(=O)N1 (stereo unspecified)
[3]
  Time: 14.3 h
[4]
  Activity: 7%
[2]
  Time: 17.4 h

## CC(C)c1ccc(Oc2cccc3c2C(=O)N(C2CCC(=O)NC2=O)C3=O)cc1 (stereo unspecified)
[3]
  Time: 15.4 h
[4]
  Activity: 5%
[2]
  Time: 17.5 h

## O=C1CCC(N2C(=O)c3cccc(Nc4ccc(O)cc4)c3C2=O)C(=O)N1 (stereo unspecified)
[5]
  Activity: Active

## CC(C)c1ccc(Cc2cccc3c2C(=O)N(C2CCC(=O)NC2=O)C3=O)cc1 (stereo unspecified)
[3]
  Time: 17 h
[4]
  Activity: 17%
[2]
  Time: 17.5 h

## O=C1CCC(N2C(=O)c3cccc(Cc4ccccc4)c3C2=O)C(=O)N1 (stereo unspecified)
[6]
  Activity: 2%
[3]
  Time: 13.8 h
[2]
  Time: 17.7 h

## CC(C)c1ccc(Nc2ccc3c(c2)C(=O)N(C2CCC(=O)NC2=O)C3=O)cc1 (stereo unspecified)
[3]
  Time: 14.1 h
[4]
  Activity: 3%
[2]
  Time: 17.2 h

## O=C1CCC(N2C(=O)c3cccc(Sc4ccccc4)c3C2=O)C(=O)N1 (stereo unspecified)
[6]
  Activity: 1%
[3]
  Time: 13.8 h
[4]
  Activity: 2%
[2]
  Time: 16.8 h

## O=C1CCC(N2C(=O)c3cccc(Sc4ccc(C(F)(F)F)cn4)c3C2=O)C(=O)N1 (stereo unspecified)
[5]
  Activity: inactive

## CC(C)c1ccc(S(=O)(=O)c2cccc3c2C(=O)N(C2CCC(=O)NC2=O)C3=O)cc1 (stereo unspecified)
[6]
  Activity: 3%
[3]
  Time: 14.9 h
[4]
  Activity: 3%
[2]
  Time: 17.4 h

## Cc1ccc(Nc2cccc3c2C(=O)N(C2CCC(=O)NC2=O)C3=O)cc1 (stereo unspecified)
[5]
  Activity: inactive

## CCc1ccc(Nc2cccc3c2C(=O)N(C2CCC(=O)NC2=O)C3=O)cc1 (stereo unspecified)
[5]
  Activity: Active
[1]
  inhibition at 72 h, 10 µM: ≤ 10%

## CCCc1ccc(Nc2cccc3c2C(=O)N(C2CCC(=O)NC2=O)C3=O)cc1 (stereo unspecified)
[5]
  Activity: Active

## CN(C)c1ccc(Nc2cccc3c2C(=O)N(C2CCC(=O)NC2=O)C3=O)cc1 (stereo unspecified)
[5]
  Activity: Active

## COc1ccc(Sc2cccc3c2C(=O)N(C2CCC(=O)NC2=O)C3=O)cc1 (stereo unspecified)
[1]
  Activity: Toxic

## CC(C)c1ccc(Sc2cccc3c2C(=O)N(C2CCC(=O)NC2=O)C3=O)cc1 (stereo unspecified)
[6]
  Activity: 3%
[3]
  Time: 16.2 h
[4]
  Activity: 19%
[2]
  Time: 17.2 h

## CCCCc1ccc(Nc2cccc3c2C(=O)N(C2CCC(=O)NC2=O)C3=O)cc1 (stereo unspecified)
[5]
  Activity: Active
[1]
  inhibition at 72 h, 10 µM: ≤ 10%

## O=C1CCC(N2C(=O)c3cccc(Sc4ncccn4)c3C2=O)C(=O)N1 (stereo unspecified)
[1]
  Activity: Non-Toxic

## Cc1ccccc1Nc1cccc2c1C(=O)N(C1CCC(=O)NC1=O)C2=O (stereo unspecified)
[5]
  Activity: inactive

## O=C1CCC(N2C(=O)c3ccccc3C2=O)C(=O)N1 (stereo unspecified) [THALIDOMIDE]
[3]
  Time: 15 h
[2]
  Time: 18 h

## COc1ccc(Nc2cccc3c2C(=O)N(C2CCC(=O)NC2=O)C3=O)cc1 (stereo unspecified)
[5]
  Activity: Active

## O=C1CCC(N2C(=O)c3cccc(Nc4ccc5c(c4)CCCC5)c3C2=O)C(=O)N1 (stereo unspecified)
[5]
  Activity: Active
[1]
  inhibition at 72 h, 10 µM: ≤ 10%

## O=C1CCC(N2C(=O)c3cccc(Nc4ccccn4)c3C2=O)C(=O)N1 (stereo unspecified)
[1]
  Activity: Toxic

## CC(C)Oc1ccc(Nc2cccc3c2C(=O)N(C2CCC(=O)NC2=O)C3=O)cc1 (stereo unspecified)
[5]
  Activity: Active

## O=C1CCC(N2C(=O)c3cccc(Oc4ccccc4)c3C2=O)C(=O)N1 (stereo unspecified)
[3]
  Time: 14.3 h
[4]
  Activity: 6%
[2]
  Time: 16.9 h

## O=C1CCC(N2C(=O)c3cccc(Sc4ccc(C(F)(F)F)cc4)c3C2=O)C(=O)N1 (stereo unspecified)
[5]
  Activity: inactive

## O=C1CCC(N2C(=O)c3ccc(Nc4ccccc4)cc3C2=O)C(=O)N1 (stereo unspecified)
[3]
  Time: 14.7 h
[4]
  Activity: 4%
[2]
  Time: 17.4 h

## CC(C)c1ccc(Nc2cccc3c2C(=O)N(C2CCC(=O)NC2=O)C3=O)cc1 (stereo unspecified)
[3]
  Time: 16.3 h
[4]
  Activity: 19%
[2]
  Time: 17.3 h

## CNC(=O)c1cc(Oc2ccc(NC(=O)Nc3ccc(Cl)c(C(F)(F)F)c3)cc2)ccn1 [SORAFENIB]
[6]
  Activity: 181%
[3]
  Time: 71 h
[4]
  Activity: 382%
[7]
  Selectivity ratio: 2.1
[2]
  Time: 50 h

## Nc1cccc2c1C(=O)N(C1CCC(=O)NC1=O)C2=O (stereo unspecified) [POMALIDOMIDE]
[3]
  Time: 15 h
[2]
  Time: 18 h

## Nc1cccc2c1CN(C1CCC(=O)NC1=O)C2=O (stereo unspecified) [LENALIDOMIDE]
[8]
  Activity: 13%
[9]
  Activity: 0%
[10]
  inhibition at 10 µM: 20%
[11]
  Activity: -3%
[12]
  Activity: -4%
[3]
  Time: 15 h
[13]
  Activity: -16%
[14]
  Activity: 7%
[15]
  Activity: -5%
[16]
  Activity: 2%
[17]
  Activity: -9%
[18]
  Activity: 3%
[19]
  Activity: -9%
[20]
  Activity: inactive
[2]
  Time: 18 h
[21]
  Activity: -6%
